# From ChEMBL document CHEMBL1148905, “Cytotoxic constituents of roots of Chaerophyllum hirsutum” (J Nat Prod, 2004)
# Counter-ions that a name gives are not always drawn.
# Tested on: LoVo
# Assay: Cytotoxicity against human LoVo cells after 72 hrs by MTT assay
# Assay type: functional, cell-based
# Details: not given
# Outline: (§1)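 Parental LoVo and the mdr-expressing (P-glycoprotein) LoVo/Doxo intestinal adenocarcinoma lines cultured in Ham's F12. Exponentially growing cells seeded at 5 × 10^4 cells/mL and allowed 18 h adherence before drug. MTT viability at 72 h. Growth as % of untreated controls, IC50 by linear regression. Mean ± SEM, three independent experiments. Doxorubicin hydrochloride as reference.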
row,Compound,IC50 [µM]
1,O=C(O)/C(=C/c1ccc(O)cc1)[C@@H](C(=O)O)C(=O)c1ccc(O)cc1,16.4
2,O=C1O[C@@H](c2ccc(O)cc2)[C@H](C(=O)O)/C1=C\c1ccc(O)cc1 (relative stereo),13.9
3,COc1cccc2c1C(=O)c1c(O)c3c(c(O)c1C2=O)C[C@@](O)(C(=O)CO)C[C@@H]3O[C@H]1C[C@H](N)[C@H](O)[C@H](C)O1 [DOXORUBICIN HYDROCHLORIDE],0.2
4,C=C[C@@H](O)C#CC#C[C@@H](O)/C=C\CCCCCCC [FALCARINDIOL],4.3
5,COC(=O)/C=C/c1ccc(O)c(O)c1 [METHYLCAFFEATE],5.8
6,COc1cc2ccc(=O)oc2cc1O [SCOPOLETIN],7.3

# Tested on: LoVo
# Assay: Cytotoxicity against human doxorubicin-resistant LoVo cells after 72 hrs by MTT assay
# Assay type: functional, cell-based
# Details: not given
# Outline: as §1
row,Compound,IC50 [µM]
1,O=C(O)/C(=C/c1ccc(O)cc1)[C@@H](C(=O)O)C(=O)c1ccc(O)cc1,19.6
2,O=C1O[C@@H](c2ccc(O)cc2)[C@H](C(=O)O)/C1=C\c1ccc(O)cc1 (relative stereo),> 40
3,COc1cccc2c1C(=O)c1c(O)c3c(c(O)c1C2=O)C[C@@](O)(C(=O)CO)C[C@@H]3O[C@H]1C[C@H](N)[C@H](O)[C@H](C)O1 [DOXORUBICIN HYDROCHLORIDE],13.2
4,C=C[C@@H](O)C#CC#C[C@@H](O)/C=C\CCCCCCC [FALCARINDIOL],> 40
5,COC(=O)/C=C/c1ccc(O)c(O)c1 [METHYLCAFFEATE],> 40
6,COc1cc2ccc(=O)oc2cc1O [SCOPOLETIN],18.5

# Tested on: HT-1080
# Assay: Cytotoxicity against human HT1080 cells after 72 hrs by MTT assay
# Assay type: functional, cell-based
# Details: HT-1080, 72 h
# Outline: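 HT1080 cells grown in DMEM with 10% FBS, penicillin G and streptomycin. Exponentially growing cultures seeded at 5 × 10^4 cells/mL and left to adhere 18 h before drug addition. MTT viability read after 72 h. Growth as % of untreated controls, IC50 by linear regression. Mean ± SEM of three independent experiments. Doxorubicin hydrochloride as reference.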
row,Compound,IC50 [µM]
1,O=C(O)/C(=C/c1ccc(O)cc1)[C@@H](C(=O)O)C(=O)c1ccc(O)cc1,30.6
2,O=C1O[C@@H](c2ccc(O)cc2)[C@H](C(=O)O)/C1=C\c1ccc(O)cc1 (relative stereo),36
3,COc1cccc2c1C(=O)c1c(O)c3c(c(O)c1C2=O)C[C@@](O)(C(=O)CO)C[C@@H]3O[C@H]1C[C@H](N)[C@H](O)[C@H](C)O1 [DOXORUBICIN HYDROCHLORIDE],0.012
4,C=C[C@@H](O)C#CC#C[C@@H](O)/C=C\CCCCCCC [FALCARINDIOL],13
5,COC(=O)/C=C/c1ccc(O)c(O)c1 [METHYLCAFFEATE],11.1
6,COc1cc2ccc(=O)oc2cc1O [SCOPOLETIN],12.5

# Tested on: HL-60
# Assay: Cytotoxicity against human HL60 cells after 72 hrs by MTT assay
# Assay type: functional, cell-based
# Details: HL-60, 72 h
# Outline: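 HL-60 leukaemia cells in exponential growth, resuspended at 1 × 10^5 cells/mL in RPMI 1640 with 10% FBS, penicillin G and streptomycin. Drug exposure for 72 h, then viability by MTT. Growth at each concentration expressed as % of untreated controls. IC50 (50% growth inhibition) by linear regression. Mean ± SEM of three independent experiments. Doxorubicin hydrochloride as reference.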
row,Compound,IC50 [µM]
1,O=C(O)/C(=C/c1ccc(O)cc1)[C@@H](C(=O)O)C(=O)c1ccc(O)cc1,11.5
2,O=C1O[C@@H](c2ccc(O)cc2)[C@H](C(=O)O)/C1=C\c1ccc(O)cc1 (relative stereo),11.3
3,COc1cccc2c1C(=O)c1c(O)c3c(c(O)c1C2=O)C[C@@](O)(C(=O)CO)C[C@@H]3O[C@H]1C[C@H](N)[C@H](O)[C@H](C)O1 [DOXORUBICIN HYDROCHLORIDE],0.01
4,C=C[C@@H](O)C#CC#C[C@@H](O)/C=C\CCCCCCC [FALCARINDIOL],8.9
5,COC(=O)/C=C/c1ccc(O)c(O)c1 [METHYLCAFFEATE],7.5
6,COc1cc2ccc(=O)oc2cc1O [SCOPOLETIN],9.5
